Compound activity deposited in PubChem by The Scripps Research Institute Molecular Screening Center.
Sampled rows, rich in hits. Any-hit rate of the full collection: about 2.3%.
TAAR1 ag: agonists of human TAAR1; Q96RJ0; CHO RD-HGA16 TAAR1, Fluo-8 calcium fluorescence; vehicle wells 0%, saturating PEA agonist 100%; activation, % at 3 µM; 360,000 compounds, 0.99% hits; AID 624467;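 active means activation above the mean activation of all test compounds in the run plus 3 SD, cut at about 38% in these data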
Target sequence (Q96RJ0 whole entry, looked up): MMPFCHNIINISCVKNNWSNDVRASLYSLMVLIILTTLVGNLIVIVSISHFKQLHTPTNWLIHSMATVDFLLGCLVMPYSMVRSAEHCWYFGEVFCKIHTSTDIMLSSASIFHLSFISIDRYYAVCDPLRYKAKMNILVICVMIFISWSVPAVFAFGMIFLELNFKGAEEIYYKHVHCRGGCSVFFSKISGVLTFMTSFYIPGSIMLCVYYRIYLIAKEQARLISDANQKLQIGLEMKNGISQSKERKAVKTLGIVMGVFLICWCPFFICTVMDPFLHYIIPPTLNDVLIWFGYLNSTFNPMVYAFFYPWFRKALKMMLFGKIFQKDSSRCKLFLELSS
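Signal – calcium-sensitive Fluo-8 signal, excitation 470-495, emission 515-575 nm · System – RD-HGA16 (CHO) cells co-expressing Gα16 and hTAAR1 · Incubation – 17-24 h seeding, 75 min 37 °C dye, 30 min RT · Compound dosing – 3 µM single concentration · Repeats – no replicates (n 1)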
V1aR counter: counter-screen for oxytocin receptor agonists: human V1a receptor agonists; CHO-V1R cells, Fluo-8 calcium fluorescence, agonist mode; 0% DMSO, 100% 3 nM vasopressin; activation, % at 3 µM; 320,000 compounds, 0.25% hits; AID 2797;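 active means activation above the mean activation of all tested compounds plus 3 SD, per screening run, cut at about 20% in these data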;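 further: signal is peak over basal fluorescence ratio across a 100 second FLIPR read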
OXTR potentiator: potentiators of human oxytocin receptor. P30559. 320,000 compounds, 0.061% hits. AID 2445. CHO-OTR cells, Fluo-8 calcium fluorescence, potentiator mode; 0% = oxytocin EC15, 100% = EC100. activation, % at 3 µM;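 active means activation above that plate's cutoff, the mean activation of tested compounds plus 3 SD, cut at about 6.6% in these data, passing the limit was not always enough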;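 further: 100% uses oxytocin at 75 nM as the full agonist control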
Target sequence (P30559 whole entry, looked up): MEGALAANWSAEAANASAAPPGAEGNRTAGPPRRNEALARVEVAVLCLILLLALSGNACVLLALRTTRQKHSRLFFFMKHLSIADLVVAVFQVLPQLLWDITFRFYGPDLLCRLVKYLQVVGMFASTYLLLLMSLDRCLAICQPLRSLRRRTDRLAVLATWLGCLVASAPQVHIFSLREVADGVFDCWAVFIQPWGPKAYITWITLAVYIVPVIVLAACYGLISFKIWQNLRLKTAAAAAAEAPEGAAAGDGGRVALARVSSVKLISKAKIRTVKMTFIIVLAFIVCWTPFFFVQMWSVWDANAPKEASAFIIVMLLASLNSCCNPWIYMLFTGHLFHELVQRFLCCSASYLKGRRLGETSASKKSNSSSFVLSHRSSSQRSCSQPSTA
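Assay system: CHO cell line stably expressing human OTR. Reagent: EC15 oxytocin agonist. Dosing: single dose, 3.0 µM nominal final compound concentration. Timing: compound 6 min at room temperature before oxytocin, 100 s read. Signal: kinetic Fluo-8 calcium fluorescence. Controls: oxytocin EC15 low and EC100 high.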
TAAR1 antag: antagonists of human TAAR1. inhibition, % at 3 µM. Q96RJ0. 360,000 compounds, 1.5% hits. CHO RD-HGA16 TAAR1, Fluo-8 calcium fluorescence, antagonist. AID 624466;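 active means inhibition above a per-plate cutoff, the mean inhibition of test compounds on that plate plus 3 SD, cut at about 49% in these data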;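 further: 0% = DMSO plus EC80 beta-PEA response and 100% = DMSO alone without agonist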
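Assay system: RD-HGA16 CHO cells with stable hTAAR1 and Gα16 / Reagent: EC80 β-phenethylamine stimulus / Doses: 3 µM, single point / Timing: dye loading 75 min at 37 °C, then 30 min room temperature / Measured by: Fluo-8 intracellular calcium dye fluorescence, real-time kinetic reads / Controls: vehicle wells and EC80 agonist wells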
OXTR agonist: human OXTR agonism. P30559. CHO-OTR cells, Fluo-8 calcium fluorescence; normalized: DMSO 0%, oxytocin 100%. activation, % at 3 µM. 320,000 compounds, 0.32% hits;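 active means activation above the mean of all tested compounds plus 3 SD, cutoff set per screening run, cut at about 20% in these data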;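 further: peak over basal fluorescence ratio from a 100 s FLIPR kinetic read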
TAAR1 ag conf: human TAAR1 agonism, confirmed. shares compounds with TAAR1 ag. CHO RD-HGA16 TAAR1, Fluo-8 calcium fluorescence; scaled: DMSO 0%, maximal phenethylamine 100%. activation, % at 3 µM. 2,400 compounds, 82% hits. AID 651783;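 active means activation above a cutoff set at the run's mean compound activation plus 3 SD, cut at about 39% in these data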
Ga16 ag counter: nonselective agonism, TAAR1 counter-screen | CHO-Ga16 parental, Fluo-8 calcium fluorescence; normalized to maximal ATP response, DMSO zero | shares compounds with TAAR1 ag | 2,400 compounds, 50% hits | activation, % at 3 µM;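 active means activation above the run cutoff, the mean activation over all tested wells plus 3 SD, cut at about 12% in these data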;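 further: 0% = DMSO wells and 100% = maximal ATP response on the peak over basal ratio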
TAAR1 desens: human TAAR1 agonist that also desensitizes the receptor; shares compounds with TAAR1 ag; CHO RD-HGA16 hTAAR1, Fluo-8 calcium, beta-PEA response inhibition; inhibition, % at 3 µM; 2,400 compounds, 46% hits; AID 651951;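 active means inhibition above the run cutoff, the mean inhibition of all test compounds plus 3 SD, cut at about 49% in these data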;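 further: beta-PEA stimulus applied at its EC80; loss of beta-PEA calcium signal after compound pretreatment read as receptor desensitization; 0% = DMSO with beta-PEA at EC80 and 100% = DMSO alone without agonist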
Ga16 nonsel ant: counter-screen for TAAR1 agonists: nonselective Ga16 antagonists; shares compounds with TAAR1 ag; CHO-Ga16 ATP-induced calcium, Fluo-8 fluorescence; inhibition, % at 3 µM; 2,400 compounds, 39% hits; AID 651952;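 active means inhibition above the plate's mean compound inhibition plus 3 SD, computed per plate, cut at about 22% in these data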;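 further: 0% = EC80 ATP with DMSO and 100% = DMSO wells without ATP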
Active calls of the source: *; nt = no result shown.

SMILES	TAAR1 ag	V1aR counter	OXTR potentiator	TAAR1 antag	OXTR agonist	TAAR1 ag conf	Ga16 ag counter	TAAR1 desens	Ga16 nonsel ant
O=C1C(=O)c2c(C(=O)c3ccccc3)coc2-c2ccccc21	7	2	-3	3	0	nt	nt	nt	nt
O=C(CSc1n[nH]c(-c2ccccc2)n1)NC1CCCCC1	0	0	-2	3	0	nt	nt	nt	nt
O=C(Nc1ccc(C(=O)O)cc1)Nc1ccc([N+](=O)[O-])cc1	2	0	6	11	1	nt	nt	nt	nt
Cc1ccc(-c2nc(CSCC(=O)N3CCN(c4ccccn4)CC3)c(C)o2)cc1	3	8	-9	37	11	nt	nt	nt	nt
CN(CCNC(=O)c1ccc(N2CCCC2=O)cc1)CCc1ccccc1	53*	1	-4	27	1	62*	0	28	3
COc1cc(C(c2nnnn2C2CCCC2)N2CCc3ccccc3C2)ccc1O (stereo not given)	85*	0	-14	100*	0	91*	0	97*	7
Cc1ccc(C(=O)CCC(=O)OCC(=O)N2c3ccccc3NC(=O)C2(C)C)cc1	6	nt	nt	44	nt	nt	nt	nt	nt
O=C1C=C(c2ccc(F)cc2OCc2ccccc2)C[C@@H](c2ccc(Cl)cc2)C1	11	1	8	20	1	nt	nt	nt	nt
CCOC(=O)Cn1c(=N)n(CCOc2ccc3ccccc3c2)c2ccccc21	58*	6	-9	11	13	57*	26*	51*	41*
Cc1cc(OCC(=O)NNC(=S)NC(=O)c2cccs2)ccc1Cl	103*	nt	nt	65*	nt	77*	76*	58*	54*
O=C(N[C@@H](Cc1cccnc1)C(=O)N1CCC[C@H]1C(=O)NCCc1ccccc1Cl)C1CCCC1	80*	nt	nt	73*	nt	80*	-1	86*	2
CC(CCc1ccccc1)NC(=O)c1ccccc1C(=O)O (stereo not given)	48*	0	-15	-12	0	63*	20*	2	2
CCOC(=O)c1cnc2cc(-c3ccc(C)cc3)nn2c1C	4	nt	nt	-14	nt	nt	nt	nt	nt
O=C(NCCCc1ccccc1)C(=O)NCC1OCCN1S(=O)(=O)c1cc(F)ccc1F (stereo not given)	1	3	-7	-2	-1	nt	nt	nt	nt
CCOc1ccc(N2CC(NC(=O)c3cccc4ccccc34)CC2=O)cc1 (stereo not given)	2	1	3	-3	0	nt	nt	nt	nt
COc1ccc(C(=O)Nc2cccc(NC(C)=O)c2)cc1OC	3	0	-1	-12	0	nt	nt	nt	nt
COC(=O)c1c(NC(=O)c2ccc(OC(C)C)cc2)sc2c1CC(C)(C)NC2(C)C	3	2	-9	-2	-1	nt	nt	nt	nt
CCCN1C(=O)S/C(=C\c2ccc(N3CCOCC3)o2)C1=O	56*	7	4	40	2	60*	53*	45	44*
CCOC(=O)C(NCCc1ccc(F)cc1)(NC(=O)CC)C(F)(F)F (stereo not given)	51*	1	2	18	-1	64*	6	10	-3
Cc1ccc(S(=O)(=O)Nc2cccc3c2O[C@@H](CN(C)C(=O)Nc2ccc4c(c2)OCO4)[C@H](C)CN([C@@H](C)CO)C3=O)cc1	9	1	-7	7	1	nt	nt	nt	nt
CS(=O)(=O)c1ccc(Nc2nc(C(N)Cc3ccc(F)cc3)cs2)cc1 (stereo not given)	8	nt	nt	-3	nt	nt	nt	nt	nt
O=C(CCn1[nH]c(=O)c2ccccc2c1=O)N1CCOCC1	6	2	-8	-17	0	nt	nt	nt	nt
CC(=O)/C(=N/Nc1ccc(Br)cc1)N1CCCc2ccccc21	-2	0	8	-36	-1	nt	nt	nt	nt
COc1ccc(S(=O)(=O)N2CCCCC2)cc1NC(=O)CN(C)C1CCCCC1	-1	-1	7	-10	-2	nt	nt	nt	nt
C=CCN=C1NC(c2ccccc2)C(C(=O)OC)=C(C)N1Cc1cccc(C(F)(F)F)c1 (stereo not given)	116*	nt	nt	87*	nt	92*	61*	81*	67*
SMILES	TAAR1 ag	V1aR counter	OXTR potentiator	TAAR1 antag	OXTR agonist	TAAR1 ag conf	Ga16 ag counter	TAAR1 desens	Ga16 nonsel ant
O=C(Cc1ccc(Cl)cc1)NC(=S)Nc1ccccc1N1CCOCC1	65*	13	-17	52*	1	72*	44*	57*	34*
CS(=O)(=O)c1ccc(Nc2nc(C(N)Cc3ccccc3)cs2)cc1 (stereo not given)	47*	nt	nt	3	nt	75*	2	48	14
CCOc1ccc(NS(=O)(=O)c2ccc(C(=O)NCC(c3ccco3)N3CCCC3)cc2)cc1 (stereo not given)	65*	23*	-12	28	35*	83*	39*	44	29*
CCCCn1c(N)c(N(CCOC)C(=O)c2cc3c(s2)CCCCC3)c(=O)[nH]c1=O	0	0	-1	-23	0	nt	nt	nt	nt
O=C(Cc1nnc(NC(=O)Nc2ccccc2)s1)NCc1ccccc1	60*	0	-1	39	0	80*	2	64*	10
COc1ccc(-c2cc(C3CCN(CC(O)C(F)(F)F)CC3)[nH]n2)cc1 (stereo not given)	44*	2	-12	23	1	77*	2	55*	-3
CC(=O)c1cccc(NC(=S)NC(=O)Cc2ccc(Cl)cc2)c1	94*	21*	-25	57*	26*	106*	59*	85*	47*
CCOC(=O)CCC(=O)NCc1ccc2[nH]c(C)cc2c1	12	1	-3	14	1	nt	nt	nt	nt
COc1ccc(C(=O)Nc2cc(-c3ccc(C)cc3)no2)cc1	18	nt	nt	22	nt	nt	nt	nt	nt
Cc1cc(/C=C2/SC(=O)NC2=O)c(C)n1-c1ccc(N2CCOCC2)cc1	54*	14	-11	28	8	60*	38*	30	24*
NCCc1nc(-c2ccccc2)cs1	56*	0	3	4	2	73*	0	61*	11
Cc1c(Cl)cccc1Nc1nc(NCCO)c2ccccc2n1	49*	3	-12	37	6	83*	5	84*	6
